IDH1 mut inh: inhibitors of human IDH1 R132H. IDH1 R132H reductase, diaphorase/resazurin fluorescence, 60 min. AID 624101. inhibition, % at 10 µM. O75874. 0.18% of 70,000 active; in the data active = inhibition above about 34%; inconclusive = no clear call, values can overlap the other calls; inactive = below about 11%;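 also: 0% = DMSO and 100% = no enzyme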
Target sequence (O75874 whole entry R132H): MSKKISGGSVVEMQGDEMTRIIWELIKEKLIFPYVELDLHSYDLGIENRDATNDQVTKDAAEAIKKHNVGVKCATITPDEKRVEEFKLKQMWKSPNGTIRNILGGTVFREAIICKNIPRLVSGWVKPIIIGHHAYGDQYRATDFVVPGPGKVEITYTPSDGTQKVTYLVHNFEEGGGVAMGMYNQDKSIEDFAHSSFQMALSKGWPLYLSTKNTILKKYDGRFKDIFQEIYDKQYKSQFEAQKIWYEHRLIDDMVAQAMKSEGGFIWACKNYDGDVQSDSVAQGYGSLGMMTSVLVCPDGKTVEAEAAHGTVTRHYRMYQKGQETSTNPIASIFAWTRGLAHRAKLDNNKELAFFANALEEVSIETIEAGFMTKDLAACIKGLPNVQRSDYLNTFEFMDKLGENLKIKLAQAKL
GASC1 inh: KDM4C (human) demethylase inhibition | inhibition, % at 12.5 µM | GST-KDM4C 2-372, H3K9me3 peptide, LANCE TR-FRET | 0.15% of 96,000 active | Q9H3R0 | AID 720574;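 active = mean replicate inhibition above about 25%, with at least 55% of replicates also reaching it, limit read from the data, passing the limit was not always enough; inconclusive = only one of those two conditions met; inactive = neither condition met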
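reagent = H3K9me3 peptide substrate, Fe(II), 2-oxoglutarate | system = GST-tagged GASC-1 (JMJD2C) catalytic fragment, aa 2-372 | amount = enzyme final amount 10 nM | read-out = Fall in 671/618 emission ratio as inhibition | medium = HEPES buffer, pH 7.5, plus ascorbate | schedule = 30 min reaction, 60 min detection, RT | measured by = LANCE TR-FRET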
T cruzi growth-1: blocks T. cruzi growth in NIH3T3 culture; 5.9% of 77,000 active; T. cruzi beta-gal in NIH3T3, GalScreen luminescence, 90 h; AID 624255; inhibition, % at 8.34 µM;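 active = mean inhibition above about 93%, with at least 55% of replicates each passing it, limit read from the data, passing the limit was not always enough; inconclusive = only one of those two conditions holds; inactive = neither condition holds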
T cruzi growth-2: Trypanosoma cruzi proliferation inhibition; shares compounds with T cruzi growth-1; T. cruzi beta-gal in NIH3T3, GalScreen luminescence, 90 h; inhibition, % at 8.35 µM; 72% of 5,600 active; AID 651739;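 active = mean replicate inhibition above about 95% and at least 55% of replicates individually reaching it, limit read from the data; inconclusive = only one of the two criteria is met; inactive = neither criterion is met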
T cruzi growth-3: blocks T. cruzi growth in NIH3T3 host cells. 21% of 5,600 active. AID 651740. inhibition, % at 2.09 µM. T. cruzi beta-gal in NIH3T3, GalScreen luminescence, 90 h. shares compounds with T cruzi growth-1;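 active = mean inhibition above about 95%, with at least 55% of replicates also reaching it, limit read from the data; inconclusive = meets just one of the two conditions; inactive = meets neither condition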;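 also: plate controls were neutral control median for no effect and positive control median for full effect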
3T3 cytotox: NIH/3T3 (mouse) viability loss; shares compounds with T cruzi growth-1; NIH/3T3 viability, CellTiter-Glo ATP luminescence, 90 h; cytotoxicity (signal decrease), % at 8.35 µM; 14% of 5,600 active; AID 651742;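 active = mean signal decrease across replicates above about 35% based on untreated-well scatter, with enough replicates individually passing, limit read from the data; inconclusive = no rule stated though some were filed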;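 also: 0% = median of neutral control wells and 100% = median of positive control wells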
NIH3T3 tox 2: NIH/3T3 (mouse) viability loss; AID 651744; 56% of 5,600 active; shares compounds with T cruzi growth-1; inhibition, % at 24.9 µM; NIH/3T3 viability, CellTiter-Glo ATP luminescence, 90 h;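 active = mean loss of cell viability signal at or above a set limit, and enough replicates individually reaching it; inconclusive = meets only the mean limit or only the replicate share; inactive = meets neither condition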;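 also: 0% = median of neutral control wells and 100% = median of positive control wells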
Numbers without * were called inactive; ? = inconclusive; . = no result shown. The entries come from a sample that favours hits as a whole.

SMILES	IDH1 mut inh	GASC1 inh	T cruzi growth-1	T cruzi growth-2	T cruzi growth-3	3T3 cytotox	NIH3T3 tox 2
C[C@@H]1CN([C@H](C)CO)S(=O)(=O)c2ccc(-c3cccc(F)c3)cc2O[C@@H]1CN(C)S(=O)(=O)c1ccccc1	0	-1	114*	97*	84	26	54*
CCC(=O)N1[C@H](CO)[C@H](c2ccccc2)C12CN(Cc1nccs1)C2	.	0	.	.	.	.	.
O=C(Nc1ccc(Cl)cc1)N[C@H]1CC[C@@H](CCNC(=O)c2ccccc2F)O[C@H]1CO	-1	.	36	.	.	.	.
C[C@@H]1CCCCO[C@@H](CN(C)C(=O)C2CCCCC2)[C@@H](C)CN([C@@H](C)CO)C(=O)c2cc(NS(=O)(=O)c3ccc(F)cc3)ccc2O1	-2	0	70	.	.	.	.
Cc1ccccc1S(=O)(=O)N1CCCCN2[C@H](CO)[C@H](c3ccc(C#CCN(C)C)cc3)[C@@H]2C1	.	1	32	.	.	.	.
O=C(CC(NC1CCCCC1)C(=O)O)Nc1cccc(Cl)c1 (stereo unspecified)	0	.	.	.	.	.	.
COc1ccc(CN(C)C[C@H]2OCCCC[C@H](C)Oc3ccc(NC(=O)Nc4ccc(F)cc4)cc3C(=O)N([C@H](C)CO)C[C@@H]2C)cc1	1	-1	44	.	.	.	.
O=C(N/N=C/c1ccc(Br)cc1)c1ccccn1	0	.	.	.	.	.	.
CCCNC(=O)C[C@@H]1CC[C@H]2[C@@H](COC[C@H](O)CN2C(=O)Nc2ccccc2OC)O1	.	0	48	.	.	.	.
CCC(=O)Nc1ccc2c(c1)C(=O)N(C)[C@H]1CC[C@@H](CC(=O)N[C@@H](C)c3ccccc3)O[C@H]1CO2	.	-2	37	.	.	.	.
C[C@@H]1CN([C@@H](C)CO)C(=O)c2cc(NC(=O)Nc3ccc(C(F)(F)F)cc3)ccc2O[C@@H](C)CCCCO[C@H]1CN(C)Cc1ccc(C(=O)O)cc1	2	0	24	.	.	.	.
Cc1noc(C)c1S(=O)(=O)Nc1ccc2c(c1)C(=O)N([C@@H](C)CO)C[C@@H](C)[C@@H](CN(C)Cc1ccc(C(F)(F)F)cc1)OCCCC[C@@H](C)O2	2	-2	99*	94	112*	19	106*
COc1ccc(S(=O)(=O)N2CCCCN3[C@H](CO)[C@H](c4ccc(-c5cccnc5)cc4)[C@@H]3C2)cc1	.	-1	104*	104*	39	-13	42*
COc1ccc(CN2C[C@@H](O)COC[C@H]3O[C@@H](CC(=O)N(C)C)CC[C@@H]32)cc1	.	-2	-5	.	.	.	.
Cc1ccc(-c2ccc3c(c2)O[C@@H](CN(C)C(=O)C2CCCCC2)[C@H](C)CN([C@H](C)CO)S3(=O)=O)cc1	.	-2	112*	101*	87	21	107*
CN(C)C(=O)c1cccc(-c2ccc3c(c2)[C@@H]2[C@@H](CCN2S(=O)(=O)c2cn(C)cn2)[C@H](CO)N3)c1	.	-2	?	96*	66	-11	-23
COc1ccc(NC(=O)N2CCCCN3[C@H](CO)[C@@H](c4ccc(-c5ccccc5C)cc4)[C@@H]3C2)cc1	.	-1	51	.	.	.	.
C[C@H]1CN([C@@H](C)CO)C(=O)c2cccc(N(C)C)c2O[C@@H]1CN(C)Cc1ccc(C(=O)Nc2ccccc2N)cc1	0	0	87	.	.	.	.
C/C=C/c1ccc2c(c1)O[C@H](CN(C)C(=O)Nc1ccc(C(F)(F)F)cc1)[C@H](C)CN([C@H](C)CO)S2(=O)=O	-3	0	100*	96*	90	38*	90*
C[C@H](CO)N1C[C@H](C)[C@H](CN(C)Cc2ccc(C(F)(F)F)cc2)Oc2ccc(NC(=O)Cc3cn(C)c4ccccc34)cc2CC1=O	-1	-4	101*	107*	19	20	?
COc1ccc(S(=O)(=O)N(C)C[C@H]2OCCCC[C@@H](C)Oc3ccc(NC(=O)Nc4ccc(F)cc4)cc3C(=O)N([C@H](C)CO)C[C@H]2C)cc1	-2	-3	?	.	.	.	.
OCCN(Cc1ccccc1)c1ncnc2c1sc1nc(N3CCOCC3)c3c(c12)CCCC3	0	.	.	.	.	.	.
C[C@@H]1CN([C@@H](C)CO)C(=O)c2cccc(NC(=O)Nc3cccc4ccccc34)c2O[C@H]1CN(C)S(=O)(=O)c1cn(C)cn1	-9	-1	.	.	.	.	.
CC(=O)N(C)C[C@H]1Oc2cc(C#Cc3ccccn3)ccc2S(=O)(=O)N([C@H](C)CO)C[C@@H]1C	0	8	-5	.	.	.	.
CO[C@H]1CN(C)C(=O)c2cc(NC(C)=O)ccc2OC[C@H](C)N(S(=O)(=O)c2cn(C)cn2)C[C@@H]1C	0	-1	8	.	.	.	.
SMILES	IDH1 mut inh	GASC1 inh	T cruzi growth-1	T cruzi growth-2	T cruzi growth-3	3T3 cytotox	NIH3T3 tox 2
CCN1[C@@H]2Cn3c(ccc(C4=CCCC4)c3=O)[C@H]1[C@@H](C(=O)NCc1ccccn1)[C@@H]2CO	.	1	99*	9	-9	-14	-7
O=C([C@H]1[C@H](CO)[C@H]2Cn3c(ccc(-c4cccc(F)c4)c3=O)[C@H]2N1Cc1cocn1)N1CCCCC1	.	3	?	78	-20	20	24*
C[C@@H]1CN([C@H](C)CO)C(=O)c2cc(/C=C/c3ccccc3)cnc2O[C@@H]1CN(C)S(=O)(=O)c1ccccc1	.	0	89	.	.	.	.
CC(C)C#Cc1cnc2c(c1)C(=O)N([C@@H](C)CO)C[C@H](C)[C@@H](CN(C)C(=O)Nc1ccc(F)cc1)O2	0	-1	-13	.	.	.	.
Cc1ccc(S(=O)(=O)Nc2ccc3c(c2)C(=O)N([C@@H](C)CO)C[C@H](C)[C@@H](CN(C)CC2CC2)OCCCC[C@H](C)O3)cc1	1	-1	30	.	.	.	.
O=C(C[C@@H]1CC[C@@H]2[C@H](COC[C@@H](O)CN2Cc2cccc(C(F)(F)F)c2)O1)NCc1ccc(Cl)cc1	.	1	155*	81	-4	21	?
COc1ccc(S(=O)(=O)N2CCCCN3[C@H](C2)[C@H](c2ccc(C#CC4CC4)cc2)[C@@H]3CO)cc1	.	0	124*	106*	73	15	-11
COc1ccc(S(=O)(=O)N(C)C[C@@H]2OCCCC[C@H](C)Oc3ccc(NS(=O)(=O)c4cccs4)cc3C(=O)N([C@@H](C)CO)C[C@H]2C)cc1	5	1	52	.	.	.	.
C[C@H]1CN([C@@H](C)CO)S(=O)(=O)c2ccc(C#Cc3ccccn3)cc2O[C@@H]1CN(C)C	0	-1	.	.	.	.	.
